Experiments:
Conditions in all cases: stereoisomer not certain
[1] = target: T1, OR51B5 (Homo sapiens) (UniProt Q9H339)
T1 sequence (whole entry): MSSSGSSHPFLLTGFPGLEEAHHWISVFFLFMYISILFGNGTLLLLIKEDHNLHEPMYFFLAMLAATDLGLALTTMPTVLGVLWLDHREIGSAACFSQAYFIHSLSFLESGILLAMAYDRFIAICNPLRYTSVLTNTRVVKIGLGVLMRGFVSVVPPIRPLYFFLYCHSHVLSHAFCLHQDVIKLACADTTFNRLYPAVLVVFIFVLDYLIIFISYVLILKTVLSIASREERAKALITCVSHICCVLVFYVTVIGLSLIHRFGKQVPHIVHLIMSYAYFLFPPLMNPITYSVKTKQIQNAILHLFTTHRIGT
Procedure, shortened: (§1)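 Each entry records the cell line, G-protein, co-transfected protein and tags used. Methods varied with the source, often transient luciferase assays in mammalian cell lines. A receptor–molecule pair is called responsive (active) if the original authors judged its signal statistically different from baseline and non-responsive (inactive) otherwise.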

[2] = target: T2, OR51E1 (Homo sapiens) (UniProt Q8TCB6)
T2 sequence (whole entry): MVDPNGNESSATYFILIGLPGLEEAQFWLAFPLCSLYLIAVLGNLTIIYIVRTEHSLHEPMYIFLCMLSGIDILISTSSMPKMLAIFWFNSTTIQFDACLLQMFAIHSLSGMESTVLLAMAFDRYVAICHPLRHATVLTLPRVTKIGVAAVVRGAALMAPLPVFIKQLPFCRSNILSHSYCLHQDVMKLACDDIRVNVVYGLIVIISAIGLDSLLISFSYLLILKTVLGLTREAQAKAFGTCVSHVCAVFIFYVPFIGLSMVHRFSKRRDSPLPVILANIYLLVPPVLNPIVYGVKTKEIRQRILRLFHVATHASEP
Procedure, shortened: as §1

[3] = target: T3, OR51E2 (Homo sapiens) (UniProt Q9H255)
T3 sequence (whole entry): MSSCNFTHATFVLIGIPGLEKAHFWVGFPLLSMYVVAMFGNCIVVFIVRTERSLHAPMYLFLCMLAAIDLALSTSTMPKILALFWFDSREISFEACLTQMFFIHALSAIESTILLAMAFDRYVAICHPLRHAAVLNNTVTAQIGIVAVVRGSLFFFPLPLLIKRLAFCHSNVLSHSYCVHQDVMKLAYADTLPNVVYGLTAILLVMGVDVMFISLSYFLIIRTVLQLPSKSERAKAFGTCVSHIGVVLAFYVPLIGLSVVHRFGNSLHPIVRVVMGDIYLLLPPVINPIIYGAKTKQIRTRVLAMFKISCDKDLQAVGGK
Procedure, shortened: as §1

[4] = target: OR51A4 (Homo sapiens) (UniProt Q8NGJ6)
Procedure, shortened: as §1

[5] = target: OR51A7 (Homo sapiens) (UniProt Q8NH64)
Procedure, shortened: as §1

[6] = target: OR51B2 (Homo sapiens) (UniProt Q9Y5P1)
Procedure, shortened: as §1

[7] = target: OR51B4 (Homo sapiens) (UniProt Q9Y5P0)
Procedure, shortened: as §1

[8] = target: OR51B6 (Homo sapiens) (UniProt Q9H340)
Procedure, shortened: as §1

[9] = target: OR51D1 (Homo sapiens) (UniProt Q8NGF3)
Procedure, shortened: as §1

[10] = target: OR51E1 (Homo sapiens) (UniProt Q8TCB6); remark: listed apart in the source
Procedure, shortened: as §1
Target sequence in this assay (Q8TCB6 whole entry): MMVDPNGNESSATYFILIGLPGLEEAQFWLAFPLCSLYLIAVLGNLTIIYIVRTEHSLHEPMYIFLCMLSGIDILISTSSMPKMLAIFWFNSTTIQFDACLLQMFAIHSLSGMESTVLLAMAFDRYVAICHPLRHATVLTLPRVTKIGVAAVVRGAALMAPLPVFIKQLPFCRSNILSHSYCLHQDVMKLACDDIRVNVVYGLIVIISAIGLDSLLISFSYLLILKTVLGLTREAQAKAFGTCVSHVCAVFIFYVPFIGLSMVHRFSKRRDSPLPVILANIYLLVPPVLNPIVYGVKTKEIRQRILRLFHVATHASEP

Measured: odorant receptor agonist call

Sequence of OR51A4 (Homo sapiens) (Q8NGJ6 whole entry): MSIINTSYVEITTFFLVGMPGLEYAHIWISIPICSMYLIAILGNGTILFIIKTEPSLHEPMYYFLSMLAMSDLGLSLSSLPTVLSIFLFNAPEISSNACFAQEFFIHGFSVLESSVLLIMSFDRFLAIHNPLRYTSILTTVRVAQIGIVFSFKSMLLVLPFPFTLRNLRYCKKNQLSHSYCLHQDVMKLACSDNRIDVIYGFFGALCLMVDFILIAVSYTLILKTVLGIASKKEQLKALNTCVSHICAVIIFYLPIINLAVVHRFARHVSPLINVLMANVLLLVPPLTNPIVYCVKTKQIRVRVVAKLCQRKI
Sequence of OR51B4 (Homo sapiens) (Q9Y5P0 whole entry): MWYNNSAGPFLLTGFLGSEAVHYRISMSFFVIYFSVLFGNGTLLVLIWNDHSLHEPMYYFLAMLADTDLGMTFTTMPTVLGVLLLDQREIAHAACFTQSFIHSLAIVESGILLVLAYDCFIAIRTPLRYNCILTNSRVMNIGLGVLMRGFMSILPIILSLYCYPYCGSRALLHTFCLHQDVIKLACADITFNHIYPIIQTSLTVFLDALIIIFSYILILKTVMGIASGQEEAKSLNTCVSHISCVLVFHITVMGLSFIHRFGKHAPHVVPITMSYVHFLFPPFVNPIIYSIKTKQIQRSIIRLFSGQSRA
Sequence of OR51B6 (Homo sapiens) (Q9H340 whole entry): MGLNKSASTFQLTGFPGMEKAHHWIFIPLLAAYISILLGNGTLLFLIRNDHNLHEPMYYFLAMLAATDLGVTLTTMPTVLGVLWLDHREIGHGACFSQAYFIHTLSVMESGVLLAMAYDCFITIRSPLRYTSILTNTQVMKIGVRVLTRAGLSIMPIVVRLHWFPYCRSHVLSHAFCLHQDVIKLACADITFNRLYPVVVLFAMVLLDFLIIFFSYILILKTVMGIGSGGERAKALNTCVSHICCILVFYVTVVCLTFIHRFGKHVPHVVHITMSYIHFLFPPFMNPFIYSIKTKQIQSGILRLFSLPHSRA
Sequence of OR51A7 (Homo sapiens) (Q8NH64 whole entry): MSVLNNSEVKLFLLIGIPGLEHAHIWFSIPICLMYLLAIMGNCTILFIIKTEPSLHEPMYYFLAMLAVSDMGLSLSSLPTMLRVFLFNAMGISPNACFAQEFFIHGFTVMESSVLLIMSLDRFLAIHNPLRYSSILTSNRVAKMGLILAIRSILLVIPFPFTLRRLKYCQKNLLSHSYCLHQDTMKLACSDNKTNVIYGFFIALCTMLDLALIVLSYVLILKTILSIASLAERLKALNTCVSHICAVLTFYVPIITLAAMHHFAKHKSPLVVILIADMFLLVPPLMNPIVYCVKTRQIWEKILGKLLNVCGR
Sequence of OR51B2 (Homo sapiens) (Q9Y5P1 whole entry): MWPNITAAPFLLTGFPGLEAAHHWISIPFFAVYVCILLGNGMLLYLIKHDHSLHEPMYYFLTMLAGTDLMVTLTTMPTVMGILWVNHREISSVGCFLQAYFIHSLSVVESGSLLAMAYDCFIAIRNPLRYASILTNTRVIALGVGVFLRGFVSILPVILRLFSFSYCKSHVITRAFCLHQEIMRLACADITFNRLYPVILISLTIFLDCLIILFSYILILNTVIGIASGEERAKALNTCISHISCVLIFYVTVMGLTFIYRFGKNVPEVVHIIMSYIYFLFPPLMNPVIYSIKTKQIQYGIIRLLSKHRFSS
Sequence of OR51D1 (Homo sapiens) (Q8NGF3 whole entry): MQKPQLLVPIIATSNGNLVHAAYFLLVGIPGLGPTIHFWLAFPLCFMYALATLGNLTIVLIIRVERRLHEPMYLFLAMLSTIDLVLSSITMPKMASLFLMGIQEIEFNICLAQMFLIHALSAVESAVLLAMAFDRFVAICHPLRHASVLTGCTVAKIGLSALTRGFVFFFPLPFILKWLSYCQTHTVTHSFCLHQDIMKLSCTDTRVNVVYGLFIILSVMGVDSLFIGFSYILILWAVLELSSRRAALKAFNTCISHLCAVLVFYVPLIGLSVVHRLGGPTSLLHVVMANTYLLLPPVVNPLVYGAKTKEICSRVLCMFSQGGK

COc1ccc(C=O)cc1
inactive: [1]

O=c1cc(O)c2ccccc2o1
inactive: [2] | [3]

Cc1c([N+](=O)[O-])c(C)c([N+](=O)[O-])c(C(C)(C)C)c1[N+](=O)[O-]
inactive: [4] | [5] | [6] | [7] | [1] | [8] | [9] | [3]

C=CCOC(=O)Cc1ccccc1
inactive: [4] | [5] | [6] | [7] | [1] | [8] | [9] | [10] | [2] | [3]

Cc1cccc(C)c1
inactive: [1]

C=CCc1ccccc1
inactive: [2] | [3]

CCC1CCC(=O)O1 (stereo unspecified)
inactive: [2] | [3]
